From publication PMC5815829 (Journal of the American Chemical Society, 2017)
“Also recorded” adds a separate entry of the source. Read-outs that look alike come from different tables or passages of the source.

What was measured:
[1] = system: H6:s10:loop:GFP; settings: cited from earlier work
[2] = system: s10• H6:s10:loop:GFP; settings: dark; cited from earlier work
[3] = system: truly truncated H6:GFP: loop:s11; assay: Spontaneous dark reassembly with s11; format: binding; settings: 4 μM protein, 20 μM s11, dark
How it was run: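 Truncated protein made from intact GFP carrying a sacrificial loop: loop cut by proteolysis, then strand 11 stripped off in 6M Guanidinium-HCl. Protein separated from s11 peptide by size exclusion, refolded by rapid dilution into non-denaturing buffer, then thermally relaxed. 4 µM protein mixed with 20 µM s11 peptide without irradiation. Reassembly followed over time; second-order k reported in M-1s-1.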

[4] = system: s10• H6:GFP: loop:s11; assay: Displacement of bound s10 by excess s11; format: binding; settings: excess s11 added to isolated complex; data not shown
[5] = system: H6:GFP: loop:s11; settings: His-tag retained, cited from earlier work
[6] = system: H6:GFP: loop:s11•s11; settings: excess replacement peptide s11^222Q; cited from earlier work

Sequence	reassembly with s10 in the dark [1]	spontaneous off-rate of strand 10 [2]	rate constant k of spontaneous reassembly with s11 in the dark [3]	displacement of bound s10 [4]	binding of s11 in the dark ([5]; listed as native peptide)	binding of s11 in the dark [5]	spontaneous off-rate of strand 11 [6]
NHYLSTQSVLS [s10]	readily reassembles	very slow	–	–	–	–	–
HMVLLEFVTAA [s11]	–	–	1.2 × 10^0 M^−1 s^−1	able to displace the bound s10, and light accelerates this process	unable to displace the H6 slotted into this groove until it is vacated following light activation	unable to bind s11 in the dark; also recorded: does not rebind added synthetic strand 11 (s11) spontaneously in the dark	effectively zero
